The values that follow come from ChEMBL document CHEMBL4368872, “Synthesis and anticonvulsant activity of phenoxyacetyl derivatives of amines, including aminoalkanols and amino acids” (Medchemcomm, 2018).

The test system of series [1] is Mus musculus. In words: Anticonvulsant activity in ip dosed CF-1 mouse model of subcutaneous pentylenetetrazole-induced seizure assessed as reduction in convulsions. The class given is functional. Summed up: (§1)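 Mice given test compound i.p.; pentylenetetrazole 85 mg kg⁻¹ in 0.9% NaCl injected subcutaneously into posterior midline of neck. Seizures observed for at least 30 min. Protected = no fore and/or hind limb clonus, jaw chomping or vibrissae twitching (3 to 5 s). Screening doses 30, 100, 300 mg kg⁻¹; read at 0.25, 0.5, 1.0, 4.0 h; scored as protected/tested.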

In series [2] the test system is Mus musculus. In words: Anticonvulsant activity in ip dosed CF-1 mouse model of subcutaneous pentylenetetrazole-induced seizure assessed as time required for reduction in convulsions. The format is functional. Put shortly: as §1
Series [3] in a line: Neurotoxicity in Sprague-Dawley rat at 30 mg/kg, po measured after 4 hrs by rotarod test. Conditions: in vivo. The class given is toxicity, organism-based. Summed up:
(§2)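 Rat neurotoxicity after i.p. or p.o. dosing was scored as animals impaired / animals tested at each time point. For p.o. dosing, TD50 was obtained by probit analysis.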
(In general: In the rotarod test animals must keep their balance on a rotating rod.)

The nature of series [4]: Neurotoxicity in Sprague-Dawley rat at 30 mg/kg, po measured after 2 hrs by rotarod test. The format is toxicity, organism-based. Conditions: in vivo. Summed up: as §2
Series [5] deals with Mus musculus. Briefly: Anticonvulsant activity in CF-1 mouse model of maximal electroshock-induced seizure assessed as suppression of tonic hind limb extension at 30 mg/kg, ip measured at 0.5 hrs post dose. The format is functional, organism-based. Put shortly:
(§3)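 Mice dosed i.p. and given maximal electroshock at 50 mA. Read-out is protection, reported as number protected / number tested at 0.25, 0.5, 1 and 4 h after dosing.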

The subject of series [6] is Mus musculus. Briefly: Anticonvulsant activity in CF-1 mouse model of maximal electroshock-induced seizure assessed as suppression of tonic hind limb extension at 300 mg/kg, ip measured at 0.5 hrs post dose. The format is functional, organism-based. Put shortly:
as §3

In series [7] the test system is Mus musculus. Briefly: Anticonvulsant activity in CF-1 mouse model of maximal electroshock-induced seizure assessed as suppression of tonic hind limb extension at 30 mg/kg, ip measured at 4 hrs post dose. The format is functional, organism-based. Summed up: as §3
For series [8], the system named is Mus musculus. Briefly: Anticonvulsant activity in CF-1 mouse model of maximal electroshock-induced seizure assessed as suppression of tonic hind limb extension at 100 mg/kg, ip measured at 4 hrs post dose. The format is functional, organism-based. Put shortly: as §3
On the technique in general: Protection in the maximal electroshock model is a classic sign of anticonvulsant action.

In series [9] the test system is Mus musculus. In words: Anticonvulsant activity in CF-1 mouse model of maximal electroshock-induced seizure assessed as suppression of tonic hind limb extension at 300 mg/kg, ip measured at 4 hrs post dose. The format is functional, organism-based. Put shortly:
as §3

The subject of series [10] is Mus musculus. In words: Anticonvulsant activity in CF-1 mouse model of subcutaneous pentylenetetrazole-induced seizure assessed as reduction in convulsions at 30 mg/kg, ip measured at 0.5 hrs post dose. The format is functional, organism-based. Summed up:
(§4)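 Mice dosed i.p., then given pentylenetetrazole 85 mg/kg in 0.9% NaCl s.c. into the posterior midline of the neck. Seizures watched for at least 30 min. Scored as protected / tested at 0.5 and 4 h.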

The subject of series [11] is Mus musculus. In words: Anticonvulsant activity in CF-1 mouse model of subcutaneous pentylenetetrazole-induced seizure assessed as reduction in convulsions at 100 mg/kg, ip measured at 0.5 hrs post dose. The class given is functional, organism-based. Summed up: as §4
Series [12] relates to Mus musculus. Briefly: Anticonvulsant activity in CF-1 mouse model of subcutaneous pentylenetetrazole-induced seizure assessed as reduction in convulsions at 300 mg/kg, ip measured at 0.5 hrs post dose. The class given is functional, organism-based. Put shortly: as §4
In series [13] the test system is Mus musculus. Briefly: Anticonvulsant activity in CF-1 mouse model of subcutaneous pentylenetetrazole-induced seizure assessed as reduction in convulsions at 30 mg/kg, ip measured at 4 hrs post dose. The format is functional, organism-based. Put shortly: as §4
In series [14] the test system is Mus musculus. Briefly: Anticonvulsant activity in CF-1 mouse model of subcutaneous pentylenetetrazole-induced seizure assessed as reduction in convulsions at 100 mg/kg, ip measured at 4 hrs post dose. The class given is functional, organism-based. Summed up:
as §4

Series [15] deals with Mus musculus. In words: Anticonvulsant activity in CF-1 mouse model of subcutaneous pentylenetetrazole-induced seizure assessed as reduction in convulsions at 300 mg/kg, ip measured at 4 hrs post dose. The class given is functional, organism-based. Summed up: as §4
Series [16] in a line: Neurotoxicity in CF-1 mouse at 30 mg/kg, ip measured after 0.5 hrs by rotarod test. The format is toxicity, organism-based. Conditions: in vivo. Summed up: (§5)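 Mice dosed i.p. were placed on a 1 in. knurled rod turning at 6 rpm. Toxicity was scored as failure to keep balance for at least 1 min, i.e. falling off three or more times. Results are reported as animals showing toxicity / animals tested at each time point.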

Series [17] is described as follows: Neurotoxicity in CF-1 mouse at 300 mg/kg, ip measured after 0.5 hrs by rotarod test. The class given is toxicity, organism-based. Conditions: in vivo. Put shortly:
as §5

Series [18] can be described thus: Neurotoxicity in CF-1 mouse at 30 mg/kg, ip measured after 4 hrs by rotarod test. Conditions: in vivo. The class given is toxicity, organism-based. Summed up: as §5
The nature of series [19]: Neurotoxicity in CF-1 mouse at 100 mg/kg, ip measured after 4 hrs by rotarod test. The class given is toxicity, organism-based. Conditions: in vivo. Put shortly:
as §5

A short description of series [20]: Neurotoxicity in CF-1 mouse at 300 mg/kg, ip measured after 4 hrs by rotarod test. Conditions: in vivo. The format is toxicity, organism-based. Put shortly:
as §5

The test system of series [21] is Rattus norvegicus. In words: Anticonvulsant activity in Sprague-Dawley rat model of maximal electroshock-induced seizure assessed as suppression of tonic hind limb extension at 30 mg/kg, po measured at 1 hr post dose. The format is functional, organism-based. Put shortly:
(§6)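 Rats given 30 mg/kg p.o. and tested by maximal electroshock at 150 mA. Scored as number protected / number tested (4 per group) at 0.25, 0.5, 1, 2 and 4 h after dosing.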

Series [22] deals with Rattus norvegicus. Briefly: Anticonvulsant activity in Sprague-Dawley rat model of maximal electroshock-induced seizure assessed as suppression of tonic hind limb extension at 30 mg/kg, po measured at 2 hrs post dose. The format is functional, organism-based. Put shortly:
as §6

Series [23] concerns Rattus norvegicus. Briefly: Anticonvulsant activity in Sprague-Dawley rat model of maximal electroshock-induced seizure assessed as suppression of tonic hind limb extension at 30 mg/kg, po measured at 4 hrs post dose. The class given is functional, organism-based. Put shortly: as §6
Series [24] in a line: Neurotoxicity in Sprague-Dawley rat at 30 mg/kg, po measured after 0.25 hrs by rotarod test. The class given is toxicity, organism-based. Conditions: in vivo. Summed up:
as §2

A short description of series [25]: Neurotoxicity in Sprague-Dawley rat at 30 mg/kg, po measured after 0.5 hrs by rotarod test. The format is toxicity, organism-based. Conditions: in vivo. Put shortly:
as §2

Series [26] is described as follows: Neurotoxicity in Sprague-Dawley rat at 30 mg/kg, po measured after 1 hr by rotarod test. Conditions: in vivo. The class given is toxicity, organism-based. Summed up: as §2
Series [27] in a line: Neurotoxicity in Sprague-Dawley rat at 100 mg/kg, ip measured after 2 hrs by rotarod test. Conditions: Sprague-Dawley, in vivo. The class given is toxicity, organism-based. Put shortly:
as §2

Series [28] concerns Mus musculus. In words: Anticonvulsant activity in CF-1 mouse assessed as protection against 44 mA current-induced seizure at 40 to 80 mg/kg, ip after 0.5 hrs by 6 Hz psychomotor test. The format is functional.

Activity calls are given as the source filed them. No cut-off for these calls is given here.

Usually ED50 stands for the midpoint of the dose-response relation. With `CC(=O)[C@H]1CC[C@H]2[C@@H]3CC[C@H]4C[C@H](O)CC[C@]4(C)[C@H]3CC[C@]12C` [BREXANOLONE], the ED50 in the series on Mus musculus [1] turned out to be 13.7 mg/kg. Further, in the series on Mus musculus [2], the Time was found to be 0.17 h.

As for `CNC(=O)C(C)NC(=O)COc1c(C)cccc1C` (stereo not drawn), the Activity entry was “Non-Toxic” in [3]; “Non-Toxic” in series [4]; “Non-Toxic” in [16]; “Toxic” in series [17]; “Non-Toxic” in series [18]; “Non-Toxic” in series [19]. Further, the Activity result in series [20], in [24], in series [25] and in series [26] was “Non-Toxic” in each case. Besides, the result in the series with Mus musculus [5], in the series with Mus musculus [7], with Mus musculus [8], with Mus musculus [9], in the series with Mus musculus [10] and with Mus musculus [11] was inactive. Also, the outcome with Mus musculus [12], in the series on Mus musculus [13], in the series on Mus musculus [14], in the series with Mus musculus [15], in the series with Rattus norvegicus [21] and with Rattus norvegicus [22] was inactive. Moreover, the outcome with Rattus norvegicus [23] was inactive. Moreover, the outcome with Mus musculus [6] was Active.

One may read the TD50 as the 50% point of the dose-response relation for the toxic effect studied. `NC(=O)N1c2ccccc2C=Cc2ccccc21` [CARBAMAZEPINE] showed a TD50 at 2 h in [27] of 364 mg/kg. For the same molecule, the “%max” value in the series on Mus musculus [28] stood at 75%.
